According to ChEMBL document CHEMBL3244156, “Analgesic and tranquilizing activity of 5,8-disubstituted 1-tetralone Mannich bases” (1977):
Activity calls are given as the source filed them. The calls are words filed in the database; no cut-off is given here.

How the values were obtained:
Canis familiaris = assay: Analgesic activity in dog assessed as rippling of skin at 1.62 mg/kg, sc after 2 hrs by radiant heat assay; type: functional, Canis lupus familiaris; details: route subcutaneous
Procedure, shortened: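 Dogs held in a harness with a shaved mid-back patch placed under a concealed radiant heat source. Endpoint is the latency from heat onset to skin "rippling". Baseline latency measured in each dog, then retested at 0.5 and 2 h after dosing. Result expressed as % of control.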

Rattus norvegicus [1] = assay: Analgesic activity in rat assessed as median foot shock required to elicit flinch-jump at 17.8 mg/kg, po after 2 hrs; type: functional
Mus musculus [2] = assay: Analgesic activity in mouse at 10 mg/kg, ip after 2 hrs by hot plate assay; type: functional; details: route intraperitoneal
Procedure, shortened: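 Mice dropped into a glass cylinder on an aluminum plate held at 57 °C. Timed from foot contact to first hind-foot flick, with a 10-s limit. Observed 0.5 and 2 h after treatment. Value is % of mice failing to react within the limit. At least ten mice per dose.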

Mus musculus [3] = assay: Analgesic activity in mouse assessed as tail-flick latency period at 10 mg/kg, ip after 2 hrs by tail flick test; type: functional; details: route intraperitoneal
Rattus norvegicus [4] = species on record: Rattus norvegicus; assay: Induction of tolerance development in rat assessed as median foot shock required to elicit flinch-jump; type: functional, organism-based

CN1CC[C@]23c4c5ccc(O)c4O[C@H]2[C@@H](O)C=C[C@H]3[C@H]1C5 [MORPHINE]
Activity (Canis familiaris): 155%
Activity (Rattus norvegicus [1]): 1.2%
Activity (Mus musculus [2]): 70%
Activity (Mus musculus [3]): 80%
Activity (Rattus norvegicus [4]): Active
